Source: ChEMBL document CHEMBL1157359, “Binding of ceftobiprole and comparators to the penicillin-binding proteins of Escherichia coli, Pseudomonas aeruginosa, Staphylococcus aureus, and Streptococcus pneumoniae” (Antimicrob Agents Chemother, 2007)
pIC50: −log10 of the molar value. In brackets after ≈: the same amount, converted by molar mass.

Tests used:
[1] = Inhibition of bocillin FL binding to penicillin-susceptible Streptococcus pneumoniae OC 8865 penicillin-binding protein 2b
Summary of the method: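 S. pneumoniae OC 8865 PBPs assayed in whole cells; drug competition followed by Bocillin FL labeling and imaging of labeled PBPs. IC50 is 50% inhibition of Bocillin FL binding compared with a no-drug control.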

[2] = Inhibition of bocillin FL binding to penicillin-resistant Streptococcus pneumoniae OC 8819 penicillin-binding protein 2x
Summary of the method: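 Whole S. pneumoniae cells were used rather than isolated membranes. Cells were competed with drug and then labeled with Bocillin FL, and PBP bands were visualized by fluorescence imaging. IC50 is the drug concentration that inhibits Bocillin FL binding to each PBP by 50% relative to a no-drug control.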

[3] = target: T1, Penicillin-binding protein 2 (Pseudomonas aeruginosa, UniProt Q9X6V3); experiment: Inhibition of bocillin FL binding to Pseudomonas aeruginosa PAO1 penicillin-binding protein 2
T1 sequence (Q9X6V3 whole entry): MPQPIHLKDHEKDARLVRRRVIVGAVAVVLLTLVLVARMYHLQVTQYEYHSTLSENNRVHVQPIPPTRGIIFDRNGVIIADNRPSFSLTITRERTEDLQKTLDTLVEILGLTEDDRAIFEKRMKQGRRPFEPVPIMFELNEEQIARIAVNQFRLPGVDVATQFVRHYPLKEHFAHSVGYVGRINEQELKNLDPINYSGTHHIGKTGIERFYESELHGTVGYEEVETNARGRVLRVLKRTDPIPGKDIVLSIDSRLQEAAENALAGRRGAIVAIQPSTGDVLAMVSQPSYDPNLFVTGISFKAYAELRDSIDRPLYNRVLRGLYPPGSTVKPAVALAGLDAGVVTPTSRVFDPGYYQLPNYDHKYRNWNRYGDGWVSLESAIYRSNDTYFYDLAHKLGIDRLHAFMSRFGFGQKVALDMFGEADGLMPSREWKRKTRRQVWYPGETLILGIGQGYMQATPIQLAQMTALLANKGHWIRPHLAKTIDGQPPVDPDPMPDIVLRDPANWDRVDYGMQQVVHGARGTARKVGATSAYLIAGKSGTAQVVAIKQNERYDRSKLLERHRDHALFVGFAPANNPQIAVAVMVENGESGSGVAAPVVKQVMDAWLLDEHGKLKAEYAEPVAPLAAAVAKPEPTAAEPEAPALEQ
Summary of the method: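 Isolated P. aeruginosa PAO1 PBPs; drug added at 10 concentrations, 0.06 μg/ml to 32 μg/ml, before Bocillin FL labeling. Labeled PBPs imaged. IC50 is the drug level cutting Bocillin FL binding by 50% versus a no-drug sample.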

[4] = target: T2, Penicillin-binding protein 2 (Staphylococcus aureus, UniProt Q53729); experiment: Inhibition of bocillin FL binding to methicillin-susceptible Staphylococcus aureus ATCC 29213 penicillin-binding protein 2
T2 sequence (Q53729 whole entry): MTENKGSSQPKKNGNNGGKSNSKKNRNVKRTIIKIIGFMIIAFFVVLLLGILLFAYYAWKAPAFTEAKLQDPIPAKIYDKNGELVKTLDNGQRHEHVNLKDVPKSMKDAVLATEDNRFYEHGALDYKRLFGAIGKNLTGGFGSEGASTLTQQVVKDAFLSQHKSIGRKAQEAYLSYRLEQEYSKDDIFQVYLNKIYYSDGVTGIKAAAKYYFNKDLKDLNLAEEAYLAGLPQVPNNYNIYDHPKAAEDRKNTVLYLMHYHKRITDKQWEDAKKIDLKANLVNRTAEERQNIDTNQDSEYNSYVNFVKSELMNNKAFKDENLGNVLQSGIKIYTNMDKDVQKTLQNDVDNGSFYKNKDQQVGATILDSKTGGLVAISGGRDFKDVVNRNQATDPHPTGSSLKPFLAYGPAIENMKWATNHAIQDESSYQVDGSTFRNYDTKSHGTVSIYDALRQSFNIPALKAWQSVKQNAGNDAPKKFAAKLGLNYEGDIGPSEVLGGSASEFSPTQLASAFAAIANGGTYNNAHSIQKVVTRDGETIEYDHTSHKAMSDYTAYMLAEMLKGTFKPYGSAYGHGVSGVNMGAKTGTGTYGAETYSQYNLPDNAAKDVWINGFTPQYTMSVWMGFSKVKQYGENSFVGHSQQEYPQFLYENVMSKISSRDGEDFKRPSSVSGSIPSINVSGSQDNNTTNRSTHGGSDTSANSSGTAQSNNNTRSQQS
Summary of the method: (§1)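 Isolated S. aureus ATCC 29213 PBPs exposed to drug over 0.001 μg/ml to 50 μg/ml, followed by Bocillin FL labeling and fluorescence imaging. IC50 is 50% inhibition of Bocillin FL binding relative to no-drug control.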

[5] = target: T3, Penicillin-binding protein 3 (Staphylococcus aureus, UniProt Q5D1F0); experiment: Inhibition of bocillin FL binding to methicillin-susceptible Staphylococcus aureus ATCC 29213 penicillin-binding protein 3; summary of the method: as §1
T3 sequence (Q5D1F0 whole entry): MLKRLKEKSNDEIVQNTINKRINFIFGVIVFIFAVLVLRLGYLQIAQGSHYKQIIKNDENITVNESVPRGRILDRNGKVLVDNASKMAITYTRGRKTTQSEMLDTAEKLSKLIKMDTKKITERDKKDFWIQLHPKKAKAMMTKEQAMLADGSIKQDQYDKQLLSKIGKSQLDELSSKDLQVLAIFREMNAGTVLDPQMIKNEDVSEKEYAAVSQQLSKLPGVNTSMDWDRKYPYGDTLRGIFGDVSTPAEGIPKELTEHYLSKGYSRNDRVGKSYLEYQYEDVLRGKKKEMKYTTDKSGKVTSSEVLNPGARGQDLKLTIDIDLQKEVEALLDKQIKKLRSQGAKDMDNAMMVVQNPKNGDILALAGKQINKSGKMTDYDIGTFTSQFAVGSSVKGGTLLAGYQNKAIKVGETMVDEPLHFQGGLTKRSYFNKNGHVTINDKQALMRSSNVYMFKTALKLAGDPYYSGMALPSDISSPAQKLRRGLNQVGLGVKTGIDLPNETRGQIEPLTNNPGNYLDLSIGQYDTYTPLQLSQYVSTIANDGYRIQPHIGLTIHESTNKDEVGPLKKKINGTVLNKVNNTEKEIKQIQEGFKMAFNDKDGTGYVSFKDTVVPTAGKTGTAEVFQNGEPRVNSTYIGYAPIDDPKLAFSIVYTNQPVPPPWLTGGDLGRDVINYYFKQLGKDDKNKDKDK

`Nc1nc(/C(=N/O)C(=O)N[C@@H]2C(=O)N3C(C(=O)O)=C(/C=C4\CCN([C@@H]5CCNC5)C4=O)CS[C@H]23)ns1` [CEFTOBIPROLE] gave an IC50 [1] of 0.06 µg/mL (≈ 0.112 µM), an IC50 [2] of 1 µg/mL (≈ 1.87 µM) and a pIC50 [3] of 5.25. It also gave a pIC50 [4] of 6.03 and a pIC50 [5] of 7.03.

In the case of `CC(C)(O/N=C(\C(=O)N[C@@H]1C(=O)N2C(C(=O)[O-])=C(C[n+]3ccccc3)CS[C@H]12)c1csc(N)n1)C(=O)O` [CEFTAZIDIME], the pIC50 [3] was under 4.23.

`CO/N=C(\C(=O)N[C@@H]1C(=O)N2C(C(=O)O)=C(CSc3nc(=O)c(O)nn3C)CS[C@H]12)c1csc(N)n1` (stereo in doubt) [CEFTRIAXONE] showed an IC50 [1] of over 1 µg/mL, an IC50 [2] of 8 µg/mL (≈ 14.4 µM) and a pIC50 [4] of 6.74. The pIC50 [5] was 5.74.
